{"source": "paper PMC2034471", "about": "(Nucleic Acids Research, 2007)", "molecules": {"B1": {"name": "Mm53BP1[1463–1617]: mouse 53BP1 fragment 1463–1617, tandem tudor region (protein)", "chain": "PFQAATGSSDGLDSSSSGNSFVGLRVVAKWSSNGYFYSGKITRDVGAGKYKLLFDDGYECDVLGKDILLCDPIPLDTEVTALSEDEYFSAGVVKGHRKESGELYYSIEKEGQRKWYKRMAVILSLEQGNRLREQYGLGPYEAVTPLTKAADISLD"}, "B2": {"name": "1480–1616: human 53BP1 fragment 1480–1616 containing the tudor region (protein, UniProt Q12888 1480-1616, looked up, fragment)", "chain": "SSPGNSFVGLRVVAKWSSNGYFYSGKITRDVGAGKYKLLFDDGYECDVLGKDILLCDPIPLDTEVTALSEDEYFSAGVVKGHRKESGELYYSIEKEGQRKWYKRMAVILSLEQGNRLREQYGLGPYEAVTPLTKAAD"}, "B3": {"name": "ScRad9[754–931]: shorter fragment 754–931 of S. cerevisiae Rad9 (protein, UniProt P14737 754-931, looked up, fragment)", "chain": "GKDSKEQSYVFPEGIRTADNSFLSKDDIIFGNAVWCQYTWNYKFYPGILLEVDTNQDGCWIYFETGRSLTKDEDIYYLDIRIGDAVTFDGNEYVVVGLECRSHDLNIIRCIRGYDTVHLKKKNASGLLGKRTLIKALSSISLDLSEWAKRAKIILEDNEKNKGDAYRYLRHPIRGRKS"}, "B4": {"name": "Metazoan H4-K20me2-long peptide (peptide)", "peptide": "GKGGAKRHRKVLRDNIQGK", "modifications": "K* dimethylated (K20, tenth residue of the peptide)"}, "B5": {"name": "fragments 1319–1480: human 53BP1 fragment 1319–1480 containing the RG-rich stretch (protein, UniProt Q12888 1319-1480, looked up, fragment)", "chain": "TSLSAMHSSGSSGKGAGPLRGKTSGTEPADFALPSSRGGPGKLSPRKGVSQTGTPVCEEDGDAGLGIRQGGKAPVTPRGRGRRGRPPSRTTGTRETAVPGPLGIEDISPNLSPDDKSFSRVVPRVPDSTRRTDVGAGALRRSDSPEIPFQAAAGPSDGLDAS"}, "B6": {"name": "Metazoan H4-K20me2 peptide (peptide)", "peptide": "KRHRK(Me2)VLRD"}}, "key": {"[1]": {"tested_on": "mouse 53BP1 tudor fragment (1463–1617)", "assay": "isothermal titration calorimetry", "assay_type": "binding", "details": "30°C; for Ka (ITC): 50 mM Tris/HCl pH 7.2, 50 mM NaCl, protein 18–33 µM, one-site model; for TΔS / ΔG / ΔH: ITC; for TΔS / ΔG: pH 7.2; for ΔH: pH 7.2, one-site model", "method_in_brief": "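Protein in the cell titrated with H4-K20me2 or H4K20me2-long peptide, generally 10–15 times more concentrated, both equilibrated in the same buffer, by automatic 5–10 µl injections. The first 2 µl injection was excluded. Peaks were integrated and baseline-corrected. Heat of dilution was taken from peptide injected into buffer. One-site fitting gave n, Ka and ΔH.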"}, "[2]": {"biological_target": "Mm53BP1[1463–1617] (mouse) (UniProt P70399)", "assay": "NMR titration"}, "[3]": {"tested_on": "ScRad9[754–947]", "assay": "NMR titration of ScRad9[754–947] with histone peptides", "assay_type": "binding, Saccharomyces cerevisiae", "details": "^1H-^15N HSQC, 600 MHz; protein 0.2–0.5 mM; 50 mM MES pH 6, 50 mM NaCl", "method_in_brief": "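15N-labelled protein (0.2–0.5 mM) in 50 mM MES pH 6, 50 mM NaCl, 1 mM EDTA, 1 mM NaN3, protease inhibitors, TSP reference. Methyl-lysine H3-K79 and H4-K20 tail peptides titrated to 9-, 7-, 5- or 2-fold molar excess. Weighted shift |Δδ1H| + 0.1×|Δδ15N| plotted against ligand concentration; Kd fitted from the curves.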"}, "[4]": {"tested_on": "rad9Δ cells complemented with rad9ΔTudor allele", "assay": "resistance of yeast cells to genotoxic stress, spot test", "assay_type": "cell-based, Saccharomyces cerevisiae", "details": "10-fold serial dilutions on YPD plates with drug; versus wild-type RAD9", "method_in_brief": "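The rad9Δ-L157 full RAD9 deletion strain carried a URA3 YCp50 plasmid: empty, wild-type RAD9 under its own promoter, or RAD9 lacking tudor aa 754–947. Overnight YPD cultures were diluted to OD 0.1 and grown 4–5 h. Tenfold dilutions were spotted on YPD ± camptothecin or 4-nitroquinoline 1-oxide, or plates given UV (120 J/m2) or X-rays (150 Gy, 2.5 Gy/min).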"}, "[5]": {"tested_on": "10 bp oligonucleotide", "details": "NMR; ref [15]; cited from earlier work"}, "[6]": {"tested_on": "146 bp double-stranded DNA", "assay": "EMSA, 146 bp ds DNA", "assay_type": "binding", "details": "DNA 26 nM, 2- to 128-fold molar excess of protein", "method_in_brief": "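146 bp fragment made by PCR on a pUC(357.4) digest template and 5′-end labelled with 32P-ATP/T4 polynucleotide kinase at 37°C. Protein fragments incubated with labelled DNA for 2 h at 22°C in 50 mM Tris–HCl pH 8.0, 1 mM EDTA, 1 mM AEBSF, 1 mM DTT, 50 mM NaCl, 0.1% triton X-100. Resolved on pre-run 6% native polyacrylamide (29:1) in 0.5× TEG at 70 V. Complexes detected by autoradiography of dried gels at –80°C.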"}, "[7]": {"tested_on": "single-stranded and double-stranded DNA", "details": "EMSA; human 53BP1; ref [33]; cited from earlier work"}, "[8]": {"assay": "aggregation / stability of Rad9 fragments in solution", "assay_type": "physicochemical"}, "[9]": {"biological_target": "Mm53BP1[1463–1617] (mouse, UniProt P70399 1463-1617)", "assay": "ITC"}}, "note": "Ends that are not written are not given here. Me2 = dimethylated (lysine)"}
{"molecule": "GKGGAKRHRK*VLRDNIQGK [H4-K20me2-long]", "values": [{"measurement": "Ka (ITC)", "setting": "[1]", "result": "110000 ± 16000", "unit": "M⁻¹"}, {"measurement": "TΔS", "setting": "[1]", "result": 4.6, "unit": "kcal/mol"}, {"measurement": "ΔG", "setting": "[1]", "result": "–6.9 kcal/mol"}, {"measurement": "ΔH", "setting": "[1]", "result": "–2.3 ± 0.1 kcal/mol"}]}
{"molecule": "H3-K79me2 peptide", "values": [{"measurement": "Kd", "setting": "[2]", "result": 1500, "unit": "µM"}]}
{"molecule": "KRHRK*ILRD [yeast H4K20me2]", "values": [{"measurement": "binding to ScRad9[754–947] (^1Hn and ^15N chemical shifts)", "setting": "[3]", "result": "cannot bind"}]}
{"molecule": "KRHRK*VLRD [metazoan H4K20me2]", "values": [{"measurement": "binding to ScRad9[754–947] (^1Hn and ^15N chemical shifts)", "setting": "[3]", "result": "cannot bind"}, {"measurement": "Ka (ITC)", "setting": "[1]", "result": "130000 ± 16000", "unit": "M⁻¹"}, {"measurement": "TΔS", "setting": "[1]", "result": 4.9, "unit": "kcal/mol"}, {"measurement": "ΔG", "setting": "[1]", "result": "–7.1 kcal/mol"}, {"measurement": "ΔH", "setting": "[1]", "result": "–2.2 ± 0.1 kcal/mol"}]}
{"molecule": "O=[N+]([O-])c1cc[n+]([O-])c2ccccc12", "note": "[4-nitroquinoline 1-oxide]", "values": [{"measurement": "sensitivity of rad9ΔTudor cells to DNA damage", "setting": "[4]", "result": "hypersensitivity to DNA damage"}]}
{"molecule": "CC[C@@]1(O)C(=O)OCc2c1cc1n(c2=O)Cc2cc3ccccc3nc2-1", "note": "[camptothecin]", "values": [{"measurement": "sensitivity of rad9ΔTudor cells to DNA damage", "setting": "[4]", "result": "hypersensitivity to DNA damage which was particularly pronounced"}]}
{"molecule": "B1", "values": [{"measurement": "affinity for 10 bp oligonucleotide, in words", "setting": "[5]", "result": "millimolar affinity interaction"}, {"measurement": "interaction with 146 bp ds DNA by gel retardation", "setting": "[6]", "result": "could not detect any interaction"}]}
{"molecule": "B2", "values": [{"measurement": "interaction with DNA in vitro", "setting": "[7]", "result": "interact with single-stranded and double-stranded DNA in vitro"}]}
{"molecule": "B3", "values": [{"measurement": "aggregation propensity / rate relative to ScRad9[754–947]", "setting": "[8]", "result": "same aggregation propensity"}]}
{"molecule": "B4", "values": [{"measurement": "Ka", "setting": "[9]", "result": 110000, "unit": "M⁻¹"}, {"measurement": "Kd", "setting": "[9]", "result": 8.8, "unit": "µM"}, {"measurement": "dH", "setting": "[9]", "result": "-2.3 ± 0.1", "unit": "kcal/mol"}, {"measurement": "stoichiometry N", "setting": "[9]", "result": 1}]}
{"molecule": "B5", "values": [{"measurement": "interaction with DNA in vitro", "setting": "[7]", "result": "interact with single-stranded and double-stranded DNA in vitro"}]}
{"molecule": "B6", "values": [{"measurement": "Ka", "setting": "[9]", "result": 130000, "unit": "M⁻¹"}, {"measurement": "Kd", "setting": "[9]", "result": 7.7, "unit": "µM"}, {"measurement": "dH", "setting": "[9]", "result": "-2.2 ± 0.1", "unit": "kcal/mol"}, {"measurement": "stoichiometry N", "setting": "[9]", "result": 1}]}
